Bioassay records as filed in PubChem.
Only some compounds are listed: those with a hit (about 2.1% of all), similar ones and a draw of the others.
Xi reactivation – activators of inactive X chromosome reactivation, primary screen, imaging, XiGFP fibroblasts, GFP high-content imaging, set 2; XiGFP mouse fibroblasts, % GFP-positive cells imaging, 3 d; cells co-treated with 5-aza-dC sensitizer; scaled so ellipticine positive control = 100%; activation, % at 7.58 µM; 360,000 compounds, 0.055% hits; AID 743238, 2013;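 active means mean normalized replicate activation at least 10% and every replicate at or above 10%; inconclusive means only one of the two criteria met; inactive means mean below 10% and not all replicates reach 10%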;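 further: 0% = median of on-plate neutral control wells and 100% = ellipticine 6 µM median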
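Material: XiGFP fibroblasts, SV40-immortalized. Buffer or medium: DMEM plus 5-aza-dC sensitizer. Compound: single concentration per compound, delivered by pin transfer. Times: 3 days compound exposure. Controls: ellipticine 6 µM.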
PGC1a acetyl inh – inhibitors of PGC1a acetylation signal, primary screen, cell-based, U2OS, AlphaScreen, inhibitor mode; AlphaScreen anti-acetyl-lysine; with virally co-expressed GCN5 acetyltransferase; inhibition, % at 15.6 µM; 350,000 compounds, 0.17% hits;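 active means every replicate shows inhibition of at least 40%; inconclusive means mean inhibition at least 40% but some replicate below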;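 further: 0% = neutral control wells and 100% = positive control wells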
PAX8 inh HTS – inhibitors of PAX8-driven TPO luciferase reporter, primary screen, RMG-I cells, single concentration; inhibition, % at 12.6 µM; 360,000 compounds, 1.2% hits; SteadyGlo, 24 h;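 active means mean replicate inhibition at least 60% with every replicate also reaching 60%; inconclusive means only one of the two criteria is met; inactive means mean below 60% and not all replicates reaching 60%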;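 further: luciferase light reporting Pax8 driven TPO promoter activity; plate controls were median of neutral control wells for no effect and mitoxantrone controls for full effect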
MLL AF4-AF9 inh – inhibitors of AF4 peptide binding to AF9, primary screen, biochemical, AlphaScreen, biotin-AF4 peptide, FLAG-AF9, single point. 350,000 compounds, 0.47% hits. inhibition, % at 10 µM. Protein AF-9 (Homo sapiens), P42568. AID 651704, 2012;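 active means every replicate reaching a set inhibition limit, whatever the replicate mean, cut at about 25% in these data; inconclusive means mean inhibition reaches that limit but some replicates miss it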;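 further: 0% = plate neutral control median and 100% = total signal loss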
Target sequence (P42568 whole entry, looked up): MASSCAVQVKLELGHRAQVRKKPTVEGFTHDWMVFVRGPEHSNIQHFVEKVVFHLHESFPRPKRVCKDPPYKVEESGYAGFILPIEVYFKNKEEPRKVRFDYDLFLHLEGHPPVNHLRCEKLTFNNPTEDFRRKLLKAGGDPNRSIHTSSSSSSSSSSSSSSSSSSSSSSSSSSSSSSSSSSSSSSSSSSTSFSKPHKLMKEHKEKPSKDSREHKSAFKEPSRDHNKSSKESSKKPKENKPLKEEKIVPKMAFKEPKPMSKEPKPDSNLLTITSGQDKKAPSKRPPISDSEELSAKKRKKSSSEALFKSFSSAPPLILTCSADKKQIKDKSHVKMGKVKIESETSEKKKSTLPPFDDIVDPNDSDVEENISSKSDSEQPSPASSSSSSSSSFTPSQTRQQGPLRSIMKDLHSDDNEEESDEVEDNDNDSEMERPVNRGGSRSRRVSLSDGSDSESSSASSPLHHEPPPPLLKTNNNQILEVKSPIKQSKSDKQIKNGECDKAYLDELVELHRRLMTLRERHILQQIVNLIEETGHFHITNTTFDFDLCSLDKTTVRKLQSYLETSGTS
EWS-Fli inh – EWS/Fli-driven NR0B1 reporter inhibitors, primary screen, A673 cells, NR0B1 luciferase, luminescence, MLPCN library; viability-normalised; inhibition, % at 12.6 µM; 350,000 compounds, 0.67% hits; AID 651661, 2012;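 active means mean inhibition of at least 50% after viability correction, with every replicate also passing that limit; inconclusive means mean reaches 50% but only one of two replicates passes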;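 further: firefly luciferase signal divided by Alamar Blue viability fluorescence both relative to DMSO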
INS-1E GSIS act – GLuc luminescence reporter in INS-1E cells, primary screen for activators of glucose-dependent secretion of insulin. AID 743287, 2014. 370,000 compounds, 0.61% hits. INS-1E GLuc reporter insulin secretion, 2-3 h. activation, % at 16.6 µM;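 active means lowest replicate activation of at least 40%, so every replicate reaches that level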;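 further: 0% = median of neutral control wells and 100% = median of IBMX positive control wells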
Numbers without * were called inactive; ! = a repeat was not active.

Results for COc1ccc(OC)c(C2=CC(=O)C[C@H](c3ccc4c(c3)OCO4)C2)c1 ?
Xi reactivation: 0; PGC1a acetyl inh: -28; PAX8 inh HTS: -7; MLL AF4-AF9 inh: 8; EWS-Fli inh: 66*; INS-1E GSIS act: 8

How did Cc1ccc(S(=O)(=O)N(C)C[C@@H]2Oc3ccc(NC(=O)Nc4ccc5c(c4)OCO5)cc3CC(=O)N([C@@H](C)CO)C[C@@H]2C)cc1 do in these assays?
Xi reactivation: 0; PGC1a acetyl inh: -7; PAX8 inh HTS: 52; MLL AF4-AF9 inh: 7; EWS-Fli inh: 63*; INS-1E GSIS act: -24

How did CC(=O)Oc1ccc(C(=O)O)cc1OC(C)=O do in these assays?
PGC1a acetyl inh: -6; MLL AF4-AF9 inh: -3; EWS-Fli inh: -8; INS-1E GSIS act: 10

How did COc1ccc2c3c(n(C)c2c1)[C@@H](CO)N(C(=O)Nc1ccc(F)cc1)CC31CCN(Cc2ccccn2)CC1 do in these assays?
Xi reactivation: 0; PGC1a acetyl inh: -17; PAX8 inh HTS: 3; MLL AF4-AF9 inh: 29*; EWS-Fli inh: 11; INS-1E GSIS act: -9

What do the screens show for `COc1ccc(NC(=O)N2CC[C@@H]3[C@H]2c2cc(-c4cccc(F)c4)ccc2N(C)[C@H]3CO)cc1`?
Xi reactivation: 0; PGC1a acetyl inh: 6; PAX8 inh HTS: 12; MLL AF4-AF9 inh: -4; EWS-Fli inh: -13; INS-1E GSIS act: 7

Results for O=C(Nc1cccc(Cl)c1)Nc1cccc(C(=O)O)c1 ?
Xi reactivation: 0; PGC1a acetyl inh: -4; PAX8 inh HTS: 14; MLL AF4-AF9 inh: 1; EWS-Fli inh: 55*; INS-1E GSIS act: -5

What do the screens show for `C[C@@H]1CCCCO[C@H](CN(C)Cc2ccc(C(F)(F)F)cc2)[C@@H](C)CN([C@@H](C)CO)C(=O)c2cc(NC(=O)NC3CCCCC3)ccc2O1`?
Xi reactivation: 1; PGC1a acetyl inh: 21; PAX8 inh HTS: 31; MLL AF4-AF9 inh: -5; EWS-Fli inh: 0; INS-1E GSIS act: -20

Results for CN1c2ccc(-c3cccc(F)c3)cc2[C@@H]2[C@@H](CCN2C(=O)Cc2ccccc2)[C@H]1CO ?
Xi reactivation: 0; PGC1a acetyl inh: -14; PAX8 inh HTS: -1; EWS-Fli inh: -3; INS-1E GSIS act: 2

How did CC(C)N1CCN(c2ccc(OC[C@H]3CO[C@](Cn4cncn4)(c4ccc(Cl)cc4Cl)O3)cc2)CC1 do in these assays?
Xi reactivation: 0; PGC1a acetyl inh: -13; PAX8 inh HTS: 16; MLL AF4-AF9 inh: 36*; EWS-Fli inh: 23; INS-1E GSIS act: -1

How did c1ccc(CSc2nnc(Cc3ccccn3)o2)cc1 do in these assays?
PAX8 inh HTS: 65*

What do the screens show for `C[C@H]1CN([C@@H](C)CO)C(=O)c2cc(C#CC3CC3)cnc2O[C@@H]1CN(C)C(=O)c1ccccc1`?
Xi reactivation: -1; PGC1a acetyl inh: -5; MLL AF4-AF9 inh: 4; EWS-Fli inh: 1; INS-1E GSIS act: 8

What do the screens show for `C[C@@H]1CCCCO[C@H](CN(C)Cc2ccccc2)[C@@H](C)CN([C@@H](C)CO)C(=O)c2cc(NS(=O)(=O)c3ccccc3)ccc2O1`?
Xi reactivation: 0; PGC1a acetyl inh: 12; PAX8 inh HTS: -5; MLL AF4-AF9 inh: -2; EWS-Fli inh: -3; INS-1E GSIS act: -20

Results for CC(C)NC(=O)Nc1ccc2c(c1)C(=O)N([C@H](C)CO)C[C@@H](C)[C@@H](CN(C)C)OCCCC[C@H](C)O2 ?
Xi reactivation: 0; PGC1a acetyl inh: 5; PAX8 inh HTS: -4; MLL AF4-AF9 inh: -3; INS-1E GSIS act: 25

Results for CC1=NN(c2nc(-c3ccc(C)cc3)cs2)C(=O)C1N=Nc1ccc(C(N)=O)cc1 (centres undefined) ?
Xi reactivation: 0; PGC1a acetyl inh: 12; PAX8 inh HTS: 3; MLL AF4-AF9 inh: 6; EWS-Fli inh: 55*; INS-1E GSIS act: 9

Results for C/C(=N\OCC(=O)NCC(F)(F)F)c1cc2ccccc2o1 ?
Xi reactivation: 0; PAX8 inh HTS: 84*; MLL AF4-AF9 inh: 1; EWS-Fli inh: -71; INS-1E GSIS act: -3

What do the screens show for `O=C(COc1nncc2ccccc12)NCC(F)(F)F`?
Xi reactivation: 0; PAX8 inh HTS: -13; MLL AF4-AF9 inh: -2; EWS-Fli inh: 0; INS-1E GSIS act: 44*

What do the screens show for `COc1ccc(S(=O)(=O)N2c3ccc(F)cc3CCC2C)cc1` (centres undefined)?
Xi reactivation: 3; PGC1a acetyl inh: -120; PAX8 inh HTS: 78*; MLL AF4-AF9 inh: -2; EWS-Fli inh: 41; INS-1E GSIS act: -32

How did CCCC#Cc1ccc([C@H]2[C@@H](CO)N(C(=O)C3CCCCC3)[C@H]2C#N)cc1 do in these assays?
Xi reactivation: 0; PGC1a acetyl inh: 4; PAX8 inh HTS: 84*; MLL AF4-AF9 inh: 1; EWS-Fli inh: 2; INS-1E GSIS act: -5

What do the screens show for `COc1ccc2c3c(n(C)c2c1)[C@H](CO)N(CC1CCCC1)CC31CN(C(C)=O)C1`?
Xi reactivation: 0; PAX8 inh HTS: -2; MLL AF4-AF9 inh: 1; EWS-Fli inh: 1; INS-1E GSIS act: -6

How did CC(=O)N(C)C[C@H]1Oc2ccccc2C(=O)N(C)C[C@H]1C do in these assays?
Xi reactivation: 0; INS-1E GSIS act: -8

What do the screens show for `O=C(c1ccccc1F)N1CCCC(c2ccccc2)C1` (centres undefined)?
Xi reactivation: 0; PGC1a acetyl inh: -10; PAX8 inh HTS: 67*; MLL AF4-AF9 inh: 4; EWS-Fli inh: 8

What do the screens show for `CCOc1ccc2ccccc2c1/C=N\NC(=O)c1ccc([N+](=O)[O-])cc1`?
Xi reactivation: 0; PGC1a acetyl inh: 2; PAX8 inh HTS: 8; MLL AF4-AF9 inh: -1; EWS-Fli inh: -7; INS-1E GSIS act: 1
